Measurements as given in ChEMBL document CHEMBL4513216, “Probing the Open Global Health Chemical Diversity Library for Multistage-Active Starting Points for Next-Generation Antimalarials” (ACS Infect Dis, 2020).

Experiment: Toxicity liver stage against HepG2, at 10uM
Type: cell-based
Design: test concentration 10 uM, cell line HepG2-A16-CD81EGFP
Conditions: human, HepG2-A16-CD81EGFP cells; read-out: INHIBITION
Summary of the method: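 Uninfected HepG2-A16-CD81EGFP cells, 3 × 10^3 per well, 1536-well, plated on prespotted compound at 10 μM final, parasite-free screening media added to match infected plates; puromycin 10 μM positive, DMSO 0.5% negative; run in parallel with 48 h PbLuc assay at 37 °C, 5% CO2; viability by CellTiter-Glo luminescence, normalized to controls.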

| Compound | cytotoxicity at 10 µM |
| --- | --- |
| COc1cccc(CN2CC(O)CN(C(=O)C3CCC3)CC2=O)c1OC (stereo not drawn) | 4.43% |
| Cc1cccnc1NC(=O)C1(n2cnnn2)CCCCC1 | -2.43% |
| Cc1cc(NC(=O)Cn2ncc(SCC(N)=O)c(Cl)c2=O)ccc1Br | 15.3% |
| Cc1nnsc1C(=O)N1CC(c2nc3ccccc3[nH]2)C1 | 4.17% |
| Cc1nnsc1C(=O)NCc1nn(C2CCCC2)c2c1CCCC2 | -0.543% |
| O=C(c1nc2c(s1)CCCN2C(=O)C1CC1)N1CCOCC1 | 4.96% |
| c1cnc(N2CCO[C@H]3[C@H](OCCN4CCOCC4)CC[C@@H]32)nc1 | -10.2% |
| Cc1c(C)n(Cc2ccccn2)c2nc3c(c(N)c12)CCCCCC3 | 9.15% |
| CCN1CCN(S(=O)(=O)c2cc(C)c(Cl)cc2C)CC1 | -3.89% |
| COC(=O)C1CCN(C(=O)c2nnc3ccc(C)cc3n2)CC1 | 11.7% |
| Oc1ccc(Cl)cc1CNCc1ccccc1Cl | -0.0124% |
| Cc1cc(C)c2cc(CNCc3cccnc3)c3nn(C)c(=O)n3c2c1 | -6.11% |
| c1coc(-c2[nH]c3ncccc3c2CN2CCCOCC2)c1 | -5.44% |
| CNc1nc(C)c(C(=O)N2CCCCC2CN2CCCCCC2)s1 (stereo not drawn) | -2.5% |
| NC(=O)C1(Cc2ccccc2-c2ccccc2)CCCN(CC2CC2)C1 (stereo not drawn) | 1.67% |
| CCc1nc(Cn2nc(COC)oc2=O)cs1 | -43.4% |
| CCN(C)S(=O)(=O)N1CCC(C(O)c2ccc(Cl)cc2)CC1 (stereo not drawn) | 5.84% |
| Cc1cn2c(n1)C(CNCc1cnn3ccccc13)CCC2 (stereo not drawn) | 1.78% |
| CC(C)COC(=O)N1CCN(C(=O)c2ccc3nccn3c2)CC1 | 12.6% |
| Cc1ccc2cccc(C(=O)NCC3CCN(C(C)C)C3)c2n1 (stereo not drawn) | -9.97% |
| CCC1CN(CCCNS(C)(=O)=O)c2ccccc2O1 (stereo not drawn) | -7.03% |
| CN(CC(=O)NS(=O)(=O)c1ccc(F)cc1)Cc1ccccc1 | 14.3% |

| Compound | cytotoxicity at 10 µM |
| --- | --- |
| CNS(=O)(=O)c1ccc(CNC(=O)N2CCOC(C)C2)cc1 (stereo not drawn) | 9.15% |
| O=C(Cc1ccon1)N1CCN(c2ccc(F)cc2Cl)CC1 | 1.02% |
| CC(C)Cc1noc(CN(C)C2CCCC2)n1 | 0.274% |
| CC(=O)N1CCN(C(=O)CN2CCCC2c2c(C)nn(C)c2C)CC1 (stereo not drawn) | 6.34% |
| Cc1cccc(CCC(=O)NCC2CCCN2c2cccnn2)c1 (stereo not drawn) | -3.96% |
| Fc1cccc(CNc2cncc(-n3cccn3)n2)c1 | 0.959% |
| CCN(C1CCN(C(=O)c2cccc(Cl)c2)CC1)S(C)(=O)=O | 0.209% |
| CCc1ccsc1C(=O)N1CCCC(c2noc(C)n2)C1 (stereo not drawn) | 3.77% |
| Cc1noc(COCC(=O)N2CCCC(c3nccs3)C2)n1 (stereo not drawn) | 0.172% |
| CCOc1cccc(COC(=O)c2cc(Cl)ccn2)n1 | -2.52% |
| CN(C)c1ncncc1NC(=O)Cc1c[nH]c2ccc(F)cc12 | -9.74% |
| Cc1ccc(S(=O)(=O)NCc2cnn(C)c2)c(F)c1 | -13% |
| COCCOCC(=O)NC(C#N)c1cc(Cl)cc(Cl)c1 (stereo not drawn) | 8.31% |
| CC(NC(=O)c1cccs1)C(=O)NS(=O)(=O)c1cccc(C#N)c1 (stereo not drawn) | -7.23% |
| CC(CC(=O)N1CCCS1(=O)=O)c1ccccc1C(F)(F)F (stereo not drawn) | 8.92% |
| CCC(O)CN1CCN(C(=O)c2csc(COC)n2)CC1 (stereo not drawn) | 7.72% |
| CC(=O)NCCNC(=O)c1cc(C)ccc1SC1CCCC1 | -41.5% |
| CS(=O)(=O)Cc1cc(Cl)c2c(c1)OCCCO2 | -2.55% |
| COC(=O)c1ccc(N(C)C2CCC2)nn1 | 19.8% |
| CCN(C)c1ccc(CNS(=O)(=O)C2CCOCC2)cc1F | 10.3% |
| COc1ccc(C(=O)N(C)Cc2cccc(C#N)c2)c(OC)c1OC | -17.1% |
| Cc1ccc(C2COCCN2C(=O)c2ccc(CN(C)C)cc2)o1 (stereo not drawn) | 0.692% |

| Compound | cytotoxicity at 10 µM |
| --- | --- |
| O=C(NCC(O)c1cccc(F)c1)c1cccnc1O (stereo not drawn) | -1.68% |
| Cc1nc(CN2CCN(C)C(=O)C23CCN(CC2CCCC2)CC3)cs1 | 11% |
| Cc1ccc2c(n1)N(C)CCN(Cc1cnn(C)c1)C2 | 3.04% |
| c1cncc(CN2CCCC3(COCCN(c4nccs4)C3)C2)c1 (stereo not drawn) | -80.4% |
| Cc1nc(NCC2CC2)nc2c1COCC21CCN(C(=O)C(C)(C)C)C1 (stereo not drawn) | -77.8% |
| CCC1=N[C@@]2(CC[C@@H]3CN(C(=O)NCc4ccccc4)C[C@@H]32)C(=O)N1 | -10.3% |
| CC[C@@H](CO)Nc1cc(-c2cn[nH]c2)ncn1 | -4.78% |
| CN1CCCN(c2nccc(-c3cncnc3C3CCCCC3)n2)CC1 | -6.25% |
| CN1CC(c2ccccc2)CC2(CCN(C(=O)c3ccccc3)CC2)C1 (stereo not drawn) | -0.0342% |
| Cc1nc(C(C)C)ncc1C(=O)N1CCc2c(nc(N(C)C)[nH]c2=O)C1 | 14.3% |
| COC(C)(C)C(=O)N[C@H]1CN(c2nccnc2N(C)C)C[C@@H]1C(C)C | 4.24% |
| CCCOC1CCCN(c2ncnc3c2CCN(C(=O)C2CC2)C3)C1 (stereo not drawn) | 4.84% |
| O=C(NCc1ccc(Cl)s1)c1cc(CN2CCCC(O)C2)on1 (stereo not drawn) | -52.3% |
| Cc1n[nH]c(C)c1CC(=O)N1CCC2(CC1)CN(C)CCN2C | 1.73% |
| O=c1cc(-c2cc(O)cc(CCC3CCCCN3)c2)cc[nH]1 (stereo not drawn) | 0.749% |
| O=C(CN1CCCC1c1nc2cc(F)ccc2[nH]1)NCc1ccccn1 (stereo not drawn) | -0.748% |
| CCCc1cncnc1N1CCC(NCCc2ccc(O)cc2)CC1 | 2.47% |
| CNS(=O)(=O)c1ccc(CN2CCN3CCNC(=O)C3C2)cc1 (stereo not drawn) | -6.22% |
| CCc1nccn1CCC(=O)N1CC(=O)N(c2ccccc2C)CC1C (stereo not drawn) | -15% |
| CCCS(=O)(=O)N1CCC2(CCC(=O)N(Cc3ccccc3)C2)CC1 | 11.2% |
| CCC[C@H]1CN(CCS(C)(=O)=O)C[C@@H]1NC(=O)c1cc(CC)on1 | -2.42% |
| CC(C)c1cc(C2CCN(Cc3cc(F)cc(F)c3)CC2)[nH]n1 | -7.46% |

| Compound | cytotoxicity at 10 µM |
| --- | --- |
| Cc1cc2ncn(C[C@]3(O)CCCN4CCCC[C@@H]43)c2cc1C | -2.42% |
| CCC(=O)N1CCCC1C(=O)N1CCC(Cc2ccc(F)cc2)CC1 (stereo not drawn) | -0.0726% |
| Cc1ccsc1CNc1ccccc1C(=O)N1CCNC(=O)C1 | -1.68% |
| Cc1nn(C)c2nc(N3CCCC3c3nccs3)sc12 (stereo not drawn) | -2.87% |
| Cn1ncc2c(N[C@H]3CCCC[C@@H]3O)nc(C(C)(C)C)nc21 | -21.5% |
| CSCC(=O)N[C@H]1CC[C@H](Nc2nccc(-c3cccnc3)n2)C1 | 9.87% |
| CC(C)CN1C(=O)CC[C@H]2CN(C(=O)c3ncc[nH]3)CC[C@H]21 | 5.09% |
| CCCc1cnc(C)nc1N1CCC(Cn2cc(CO)nn2)CC1 | -4.57% |
| CCN(CC)S(=O)(=O)c1csc(C(=O)N2CCC(C(N)=O)CC2)c1 | -43.9% |
| Cc1ccc(-c2cc(C(=O)NCCC3=CCCCC3)[nH]n2)o1 | -55.1% |
| c1cncc(CCc2nc(C3CC3)nn2-c2ccc3c(c2)OCCO3)c1 | -0.833% |
| COCCc1ncc(CN2C[C@@H](C(=O)O)[C@H](C(C)C)C2)cn1 | -5.35% |
| COc1ccc(C(=O)N2CCC(Oc3ccccc3)(C(=O)O)CC2)o1 | 11.6% |
| Cc1cc(=O)[nH]c(SCC(=O)N(C)CC2Cc3ccccc3CN2C)n1 (stereo not drawn) | -1.96% |
| Cc1cc(C[S+]([O-])CC(=O)NCc2cccc(Cl)c2)no1 (stereo not drawn) | -1.56% |
| CCc1nnc2n1CCN(C(=O)CN(CC)CC)C2 | -3.14% |
| COC(=O)CCNC(=O)c1nnn(-c2ccc(C)cc2)c1C1CC1 | -0.121% |
| Cc1nc(C)n(CC2CN(CCCOc3ccccc3)CCO2)n1 (stereo not drawn) | -0.924% |
| CCN(Cc1cccc(C)c1)Cn1nc(C)c2c(C)onc2c1=O | -1.03% |
| Cc1ccc(-c2nc(CN3CCOC(Cn4cccn4)C3)co2)cc1 (stereo not drawn) | -5.3% |
| O=C(Cc1ccc2c(c1)CCO2)N1CCCC1c1noc(C2CC2)n1 (stereo not drawn) | -7.71% |
| CCCc1n[nH]c(C2CN(Cc3nnc(C4CC4)n3C)CCO2)n1 (stereo not drawn) | -2.36% |

| Compound | cytotoxicity at 10 µM |
| --- | --- |
| CN(C)c1ccc(CNc2cncc(-n3cccn3)n2)cc1 | -7.31% |
| O=C(NCCc1cccnc1)N1CCCC1c1ccsc1 (stereo not drawn) | -6.82% |
| Cc1cc(CN(C)C(=O)NC2CCN(Cc3ccccc3)C2)no1 (stereo not drawn) | -0.421% |
| Cc1nc(CN(C)C2CCN(Cc3ccno3)C2)no1 (stereo not drawn) | 2.07% |
| Cc1cnc(CNC(=O)[C@@]23CCO[C@@H]2CCNC3)cn1 | -108% |
| O=C(NC1CC1)[C@@H]1C[C@@H]2CCN(Cc3ccoc3)C[C@@H]2O1 | -103% |
| O=C([C@@H]1C[C@@H]2CCN(CCc3ccccc3)C[C@H]2O1)N1CCCC1 | 0.307% |
| COc1cccc(-c2noc(C3CCN(Cc4cccs4)C3)n2)c1 (stereo not drawn) | -0.192% |
| O=C(NC1CCC1)[C@@H]1C[C@@H]2CCN(Cc3cccs3)C[C@@H]2O1 | 5.38% |
| COCCN1CCC2(CCCN(C(=O)c3cncn3C)C2)CC1 | -1.4% |
| O=C(c1ccccc1)N1CCC[C@]2(C[C@@H](OCc3ccccn3)CO2)C1 | -67.5% |
| O=C(c1cscn1)N1CC[C@@H]2[C@@H]1CCN2CC1CCOC1 (stereo partly drawn) | -2.36% |
| CN1CCN(C(=O)c2nc3c(o2)CN(C(=O)c2cccnc2)C3)CC1 | -7.06% |
| Cc1nc(CO[C@@H]2CN(Cc3cnn(C)c3)[C@@H]3COC[C@@H]32)cs1 | -7.06% |
| Cc1ccc(CN2CCC3(CC2)CC(c2cccnc2)CO3)s1 (stereo not drawn) | -9.7% |
| CCOc1ccccc1CN1CCc2nc3ccsc3c(=O)n2CC1 | -5.81% |
| CN1CCC2(CC1)C(=O)N(C)c1ccc(F)cc12 | -115% |
| CCCN1C[C@@H]2CC[C@H]1CN(Cc1ccc(-n3cccn3)cc1)C2 | 5.05% |
| CCc1nccn1CCC(=O)N1C[C@@H]2CC[C@H]1CN(C(=O)N(C)C)C2 | -14.4% |
| CC(C)=CCN1C(=O)[C@@H]2CC[C@H]1CN(c1ncccc1C(N)=O)C2 | 6.13% |
